Laboratory results from ChEMBL document CHEMBL1127617, “Synthesis and biological evaluation of C-3'-modified analogs of 9(R)-dihydrotaxol” (J Med Chem, 1994).
In brackets after ≈: the same amount, converted by molar mass.

Experiments:
[1] = test system: B16-F10; test: In vitro cytotoxicity against B16F10 (mouse melanoma) cell line.; assay type: functional, cell-based
Summary of the method: (§1)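 Inhibition of cell proliferation measured against untreated cells after 72 h incubation at 37 °C. Read-out by MTT colorimetric microtiter assay. IC50 taken as the agent concentration giving 50% inhibition of proliferation.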

[2] = test system: A549; test: In vitro cytotoxicity against A549 (human lung carcinoma) cell line.; assay type: functional, cell-based; summary of the method: as §1
[3] = test system: HT-29; test: In vitro cytotoxicity against HT-29 (human colon adenocarcinoma) cell line.; assay type: functional, cell-based; summary of the method: as §1
[4] = test system: P388; test: In vitro cytotoxicity against P388 (murine leukemia) cell line.; assay type: functional, cell-based; settings: Mus musculus; summary of the method: as §1
[5] = Compound was tested for the concentration of agent which reduces the supernatant protein concentration (tubulin, 1 mg/mL) by 50%; ED50/ED50taxol; assay type: functional
Summary of the method: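 Tubulin assembly assay with tubulin at 1 mg/mL, 15 min at 37 °C. Read-out is protein left in the supernatant. ED50 is the agent concentration that lowers supernatant protein by 50%. Value expressed as a ratio to the ED50 of taxol.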

Row | SMILES | IC50 [1] [µg/mL] | IC50 [2] [µg/mL] | IC50 [3] [ng/mL] | IC50 [4] [µg/mL] | Ratio [5]
1 | CCCCC[C@H](NC(=O)OC(C)(C)C)[C@@H](O)C(=O)O[C@H]1C[C@@]2(O)[C@@H](OC(=O)c3ccccc3)[C@@H]3[C@]4(OC(C)=O)CO[C@@H]4C[C@H](O)[C@@]3(C)[C@@H](O)[C@H](OC(C)=O)C(=C1C)C2(C)C | 0.014 (≈ 0.0165 µM) | 0.012 (≈ 0.0142 µM) | 16 (≈ 0.0189 µM) | 0.016 (≈ 0.0189 µM) | 2
2 | CC(=O)O[C@@H]1C2=C(C)[C@@H](OC(=O)[C@H](O)[C@@H](NC(=O)c3ccccc3)c3ccccc3)C[C@@](O)([C@@H](OC(=O)c3ccccc3)[C@@H]3[C@]4(OC(C)=O)CO[C@@H]4C[C@H](O)[C@@]3(C)[C@H]1O)C2(C)C | 0.025 (≈ 0.0292 µM) | 0.019 (≈ 0.0222 µM) | 80 (≈ 0.0935 µM) | 0.053 (≈ 0.0619 µM) | 0.86
3 | CC(=O)O[C@@H]1C2=C(C)[C@@H](OC(=O)[C@H](O)[C@@H](NC(=O)OC(C)(C)C)C(C)O)C[C@@](O)([C@@H](OC(=O)c3ccccc3)[C@@H]3[C@]4(OC(C)=O)CO[C@@H]4C[C@H](O)[C@@]3(C)[C@H]1O)C2(C)C (single isomer, unassigned) [listing 1 of 2 here] | – | – | – | – | 0.8
4 | CC(=O)O[C@@H]1C2=C(C)[C@@H](OC(=O)[C@H](O)[C@H](CC(C)C)NC(=O)OC(C)(C)C)C[C@@](O)([C@@H](OC(=O)c3ccccc3)[C@@H]3[C@]4(OC(C)=O)CO[C@@H]4C[C@H](O)[C@@]3(C)[C@H]1O)C2(C)C | 0.0009 (≈ 0.00108 µM) | 0.00012 (≈ 0.000144 µM) | 0.38 (≈ 0.000457 µM) | 0.00036 (≈ 0.000433 µM) | 0.95
5 | CC(=O)O[C@@H]1C2=C(C)[C@@H](OC(=O)[C@H](O)[C@H](Cc3ccccc3)NC(=O)OC(C)(C)C)C[C@@](O)([C@@H](OC(=O)c3ccccc3)[C@@H]3[C@]4(OC(C)=O)CO[C@@H]4C[C@H](O)[C@@]3(C)[C@H]1O)C2(C)C | > 0.1 | > 0.1 | > 100 | > 0.1 | > 17.1
6 | CCCC[C@@H](NC(=O)OC(C)(C)C)[C@@H](O)C(=O)O[C@H]1C[C@@]2(O)[C@@H](OC(=O)c3ccccc3)[C@@H]3[C@]4(OC(C)=O)CO[C@@H]4C[C@H](O)[C@@]3(C)[C@@H](O)[C@H](OC(C)=O)C(=C1C)C2(C)C | > 0.1 | > 0.1 | 67 (≈ 0.0805 µM) | > 0.1 | 9.74
7 | CC(=O)O[C@@H]1C2=C(C)[C@@H](OC(=O)[C@H](O)[C@@H](NC(=O)OC(C)(C)C)c3cscn3)C[C@@](O)([C@@H](OC(=O)c3ccccc3)[C@@H]3[C@]4(OC(C)=O)CO[C@@H]4C[C@H](O)[C@@]3(C)[C@H]1O)C2(C)C | 0.0003 (≈ 0.000349 µM) | 0.0063 (≈ 0.00733 µM) | 0.92 (≈ 0.00107 µM) | 0.0014 (≈ 0.00163 µM) | 1.36
8 | CC(=O)O[C@@H]1C2=C(C)[C@@H](OC(=O)[C@H](O)[C@@H](NC(=O)OC(C)(C)C)[C@H](O)CO)C[C@@](O)([C@@H](OC(=O)c3ccccc3)[C@@H]3[C@]4(OC(C)=O)CO[C@@H]4C[C@H](O)[C@@]3(C)[C@H]1O)C2(C)C | > 0.1 | > 0.1 | > 100 | > 0.1 | 2.71
9 | C=C[C@H](NC(=O)OC(C)(C)C)[C@@H](O)C(=O)O[C@H]1C[C@@]2(O)[C@@H](OC(=O)c3ccccc3)[C@@H]3[C@]4(OC(C)=O)CO[C@@H]4C[C@H](O)[C@@]3(C)[C@@H](O)[C@H](OC(C)=O)C(=C1C)C2(C)C | 0.0044 (≈ 0.00549 µM) | 0.0011 (≈ 0.00137 µM) | 1.8 (≈ 0.00224 µM) | 0.016 (≈ 0.02 µM) | 0.92
10 | CCCC[C@H](NC(=O)OC(C)(C)C)[C@@H](O)C(=O)O[C@H]1C[C@@]2(O)[C@@H](OC(=O)c3ccccc3)[C@@H]3[C@]4(OC(C)=O)CO[C@@H]4C[C@H](O)[C@@]3(C)[C@@H](O)[C@H](OC(C)=O)C(=C1C)C2(C)C | 0.0097 (≈ 0.0117 µM) | 0.0095 (≈ 0.0114 µM) | 8.8 (≈ 0.0106 µM) | 0.018 (≈ 0.0216 µM) | 2.15
11 | CC(=O)O[C@@H]1C2=C(C)[C@@H](OC(=O)[C@H](O)[C@@H](NC(=O)OC(C)(C)C)C(C)O)C[C@@](O)([C@@H](OC(=O)c3ccccc3)[C@@H]3[C@]4(OC(C)=O)CO[C@@H]4C[C@H](O)[C@@]3(C)[C@H]1O)C2(C)C (single isomer, unassigned) [listing 2 of 2 here] | > 0.1 | > 0.1 | > 100 | > 0.1 | –
12 | COC[C@H](NC(=O)c1ccccc1)[C@@H](O)C(=O)O[C@H]1C[C@@]2(O)[C@@H](OC(=O)c3ccccc3)[C@@H]3[C@]4(OC(C)=O)CO[C@@H]4C[C@H](O)[C@@]3(C)[C@@H](O)[C@H](OC(C)=O)C(=C1C)C2(C)C | > 0.1 | > 0.1 | 79 (≈ 0.0959 µM) | > 0.1 | 3.14
13 | CC(=O)O[C@@H]1C2=C(C)[C@@H](OC(=O)[C@H](O)[C@@H](NC(=O)OC(C)(C)C)C(C)O)C[C@@](O)([C@@H](OC(=O)c3ccccc3)[C@@H]3[C@]4(OC(C)=O)CO[C@@H]4C[C@H](O)[C@@]3(C)[C@H]1O)C2(C)C (mixture of isomers) | – | – | – | – | 1.2
14 | CC(=O)O[C@@H]1C2=C(C)[C@@H](OC(=O)[C@H](O)[C@H](COc3ccccc3)NC(=O)c3ccccc3)C[C@@](O)([C@@H](OC(=O)c3ccccc3)[C@@H]3[C@]4(OC(C)=O)CO[C@@H]4C[C@H](O)[C@@]3(C)[C@H]1O)C2(C)C | 0.084 (≈ 0.0948 µM) | 0.092 (≈ 0.104 µM) | 39 (≈ 0.044 µM) | > 0.1 | 5.81
15 | CC(=O)O[C@@H]1C2=C(C)[C@@H](OC(=O)[C@H](O)[C@@H](NC(=O)OC(C)(C)C)[C@H]3COC(C)(C)O3)C[C@@](O)([C@@H](OC(=O)c3ccccc3)[C@@H]3[C@]4(OC(C)=O)CO[C@@H]4C[C@H](O)[C@@]3(C)[C@H]1O)C2(C)C | 0.086 (≈ 0.0982 µM) | > 0.1 | > 100 | > 0.1 | 7.91
16 | CC(=O)O[C@@H]1C2=C(C)[C@@H](OC(=O)[C@H](O)[C@@H](NC(=O)OC(C)(C)C)C3CCCCC3)C[C@@](O)([C@@H](OC(=O)c3ccccc3)[C@@H]3[C@]4(OC(C)=O)CO[C@@H]4C[C@H](O)[C@@]3(C)[C@H]1O)C2(C)C | 0.0057 (≈ 0.00664 µM) | 0.0065 (≈ 0.00758 µM) | 5 (≈ 0.00583 µM) | 0.014 (≈ 0.0163 µM) | 0.57
17 | CC(=O)O[C@@H]1C2=C(C)[C@@H](OC(=O)[C@H](O)[C@@H](NC(=O)OC(C)(C)C)c3ccccc3)C[C@@](O)([C@@H](OC(=O)c3ccccc3)[C@@H]3[C@]4(OC(C)=O)CO[C@@H]4C[C@H](O)[C@@]3(C)[C@H]1O)C2(C)C | 0.0004 (≈ 0.00047 µM) | 0.003 (≈ 0.00352 µM) | 0.16 (≈ 0.000188 µM) | 0.0025 (≈ 0.00293 µM) | 0.87
18 | CC(=O)O[C@@H]1C2=C(C)[C@@H](OC(=O)[C@H](O)[C@H](C)NC(=O)OC(C)(C)C)C[C@@](O)([C@@H](OC(=O)c3ccccc3)[C@@H]3[C@]4(OC(C)=O)CO[C@@H]4C[C@H](O)[C@@]3(C)[C@H]1O)C2(C)C | 0.019 (≈ 0.0241 µM) | 0.015 (≈ 0.019 µM) | 8.3 (≈ 0.0105 µM) | 0.043 (≈ 0.0544 µM) | 1.08
19 | CC[C@H](NC(=O)OC(C)(C)C)[C@@H](O)C(=O)O[C@H]1C[C@@]2(O)[C@@H](OC(=O)c3ccccc3)[C@@H]3[C@]4(OC(C)=O)CO[C@@H]4C[C@H](O)[C@@]3(C)[C@@H](O)[C@H](OC(C)=O)C(=C1C)C2(C)C | 0.0032 (≈ 0.00398 µM) | 0.00083 (≈ 0.00103 µM) | 1.4 (≈ 0.00174 µM) | 0.011 (≈ 0.0137 µM) | 0.61
